For one test, the species on record is Rattus norvegicus. Put plainly: Selectivity ratio of IC50 for BuchE in rat serum to IC50 for AchE in rat cortex. The class given is cell-free. Summed up:
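IC50 ratio from modified Ellman assays. BuChE from rat serum with butyrylthiocholine iodide. AChE from rat cortex homogenate, preincubated with isoOMPA (0.04 mmol/L) to block BuChE, with acetylthiocholine iodide. Each mixture held enzyme source, sodium phosphate buffer pH 7.4 and compound at different concentrations, incubated 37 °C for 15 min.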

The target of the next test is Butyrylcholinesterase (Rattus norvegicus, UniProt Q9JKC1). The test is described as follows: Inhibition of BuchE in rat serum by Ellman's method. The class given is cell-free. Put shortly: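 Modified Ellman assay with rat serum as BuChE source. Mixture of butyrylthiocholine iodide, sodium phosphate buffer pH 7.4, serum and tested compound at different concentrations, incubated 37 °C for 15 min.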
In general terms: DTNB colorimetry detects thiols as they appear.

For another test, the target named is T1, Acetylcholinesterase (Rattus norvegicus, UniProt P37136).
T1 sequence (P37136 whole entry): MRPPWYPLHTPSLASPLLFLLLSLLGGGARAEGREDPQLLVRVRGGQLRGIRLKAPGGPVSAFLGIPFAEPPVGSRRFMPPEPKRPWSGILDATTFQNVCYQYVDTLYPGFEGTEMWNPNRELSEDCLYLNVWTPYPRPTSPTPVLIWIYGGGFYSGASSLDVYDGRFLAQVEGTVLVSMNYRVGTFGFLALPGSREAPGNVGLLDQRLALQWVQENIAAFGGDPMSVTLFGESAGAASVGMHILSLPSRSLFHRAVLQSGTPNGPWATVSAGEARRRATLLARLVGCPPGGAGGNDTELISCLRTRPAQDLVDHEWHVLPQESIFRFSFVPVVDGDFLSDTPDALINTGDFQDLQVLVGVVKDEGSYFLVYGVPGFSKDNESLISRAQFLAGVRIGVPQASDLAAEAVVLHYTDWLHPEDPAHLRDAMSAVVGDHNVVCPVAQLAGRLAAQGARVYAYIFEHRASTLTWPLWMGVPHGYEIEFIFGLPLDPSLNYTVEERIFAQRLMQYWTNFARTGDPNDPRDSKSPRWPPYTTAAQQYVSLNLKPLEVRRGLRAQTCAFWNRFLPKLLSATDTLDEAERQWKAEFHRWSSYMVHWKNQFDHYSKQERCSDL
The test is described as follows: Inhibition of AchE in rat cortex by Ellman's method.

For test [1], the system named is PC-12. Put plainly: Neuroprotective activity in rat PC12 cells assessed as inhibition of H2O2-induced neurotoxicity at 0.1 uM after 2 hrs by MTT assay. Format: functional, cell-based. Put shortly:
(§1)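 Undifferentiated PC12 cells were seeded at 5000 cells/well and cultured at 37 °C under 5% CO2. They were left to attach for 1 day before […] was added. 2 h later the cells were exposed to H2O2. Viability was read by MTT (0.25 mg/mL final, 4 h), with formazan dissolved in DMSO and OD read at 570 nm.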

Test [2] relates to PC-12. The test is described as follows: Neuroprotective activity against rat PC12 cells assessed as inhibition of H2O2-induced neurotoxicity at 0.5 uM after 2 hrs by MTT assay. Format: functional, cell-based. Summed up: as §1

The source made the active and inactive calls. No cut-off for these calls is given here.

Chain of Butyrylcholinesterase (Q9JKC1 whole entry): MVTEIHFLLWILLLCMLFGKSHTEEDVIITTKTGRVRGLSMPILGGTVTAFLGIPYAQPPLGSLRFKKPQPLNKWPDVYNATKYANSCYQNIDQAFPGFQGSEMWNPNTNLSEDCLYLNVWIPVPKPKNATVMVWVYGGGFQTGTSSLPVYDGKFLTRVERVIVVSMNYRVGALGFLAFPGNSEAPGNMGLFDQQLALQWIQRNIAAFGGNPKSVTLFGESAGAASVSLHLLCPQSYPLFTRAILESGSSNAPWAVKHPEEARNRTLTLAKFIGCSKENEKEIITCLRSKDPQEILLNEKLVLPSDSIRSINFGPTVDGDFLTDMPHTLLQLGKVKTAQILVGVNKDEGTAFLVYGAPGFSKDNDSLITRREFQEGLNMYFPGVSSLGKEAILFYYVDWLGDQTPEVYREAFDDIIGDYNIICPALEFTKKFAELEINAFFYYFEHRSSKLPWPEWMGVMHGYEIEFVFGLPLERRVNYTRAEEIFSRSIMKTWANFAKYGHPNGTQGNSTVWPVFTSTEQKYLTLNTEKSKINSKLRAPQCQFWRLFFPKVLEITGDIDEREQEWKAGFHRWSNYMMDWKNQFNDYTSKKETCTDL

A word on the IC50: it is the concentration that inhibits the measured activity by half. `CCN(CC)CC(=O)c1ccc(OC2Cc3cc(OC)c(OC)cc3C2=O)cc1` (stereo not given): the Ratio IC50 in the test listed under Rattus norvegicus turned out to be 8.7. Also, the concentration for half-maximal inhibition (IC50) on Butyrylcholinesterase came out at 2430 nM; on Acetylcholinesterase, 280 nM.
For `CCN(C)CCc1cccc(OC2Cc3cc(OC)c(OC)cc3C2=O)c1` (stereo not given), in that order: 12.2, 8650 nM and 710 nM.
The corresponding values for `CCN(CC)CCCCc1ccc(OC2Cc3cc(OC)c(OC)cc3C2=O)cc1` (stereo not given) are 6.77, 3260 nM and 481 nM.
Regarding `COc1cc2c(cc1OC)C(=O)C(Oc1ccc(C(=O)CCCN3CCCC3)cc1)C2` (stereo not given), in the test filed under Rattus norvegicus, the Ratio IC50 stood at 47.2. Further, the IC50 on Butyrylcholinesterase was 2930 nM; against Acetylcholinesterase it was 62 nM.
Turning to `CCN(CC)CCc1ccc(OC2Cc3cc(OC)c(OC)cc3C2=O)cc1` (stereo not given), the Ratio IC50 in the test listed under Rattus norvegicus stood at 394. For the same compound, the 50% inhibitory concentration (IC50) at Butyrylcholinesterase worked out at 16600 nM; against Acetylcholinesterase it was 42.1 nM.
As to `CCN(CC)CCC(=O)c1cccc(OC2Cc3cc(OC)c(OC)cc3C2=O)c1` (stereo not given), in the test filed under Rattus norvegicus, the Ratio IC50 was 0.64. For the same compound, the results for the IC50 against Butyrylcholinesterase and against Acetylcholinesterase were 1520 nM and 2370 nM, respectively.
On to `COc1cc2c(cc1OC)C(=O)C(CC1CCN(Cc3ccccc3)CC1)C2` (stereo not given), for which the result in the test on PC-12 [1] and in the test on PC-12 [2] was Active.
`CCN(C)CCc1ccc(OC2Cc3cc(OC)c(OC)cc3C2=O)cc1` (stereo not given): in the test listed under Rattus norvegicus, the Ratio IC50 worked out at 427. Further, the IC50 on Butyrylcholinesterase stood at 22000 nM; at Acetylcholinesterase, 51.6 nM.
Take `COc1cc2c(cc1OC)C(=O)C(Oc1ccc(C(=O)CN3CCCCC3)cc1)C2` (stereo not given): in the test listed under Rattus norvegicus, the Ratio IC50 came out at 4.57. Besides, the half-maximal inhibitory concentration (IC50) was determined as 1660 nM against Butyrylcholinesterase and 364 nM at Acetylcholinesterase.
The corresponding values for `CCN(C)CC(=O)c1ccc(OC2Cc3cc(OC)c(OC)cc3C2=O)cc1` (stereo not given) are 18.6, 588 nM and 31.6 nM.
For the compound `COc1cc2c(cc1OC)C(=O)C(Oc1ccc(CCN3CCCCC3)cc1)C2` (stereo not given), in the test filed under Rattus norvegicus, the Ratio IC50 was found to be 102. Further, the IC50 on Butyrylcholinesterase was found to be 5110 nM; against Acetylcholinesterase, 50.2 nM.
Regarding `CCN(C)CCCC(=O)c1ccc(OC2Cc3cc(OC)c(OC)cc3C2=O)cc1` (stereo not given), in the test listed under Rattus norvegicus, the Ratio IC50 worked out at 715. The figures for the IC50 against Butyrylcholinesterase and against Acetylcholinesterase were 26900 nM and 37.6 nM, respectively.
For `COc1cc2c(cc1OC)C(=O)C(Oc1ccc(CCN3CCCC3)cc1)C2` (stereo not given), in that order: 816, 30400 nM and 37.3 nM.
`COc1cc2c(cc1OC)C(=O)C(Oc1cccc(CCN3CCCCC3)c1)C2` (stereo not given): the Ratio IC50 in the test listed under Rattus norvegicus came to 4.52. Besides, the IC50 on Butyrylcholinesterase was 7000 nM; against Acetylcholinesterase, 1550 nM.
On to `CCN(CC)CCCc1ccc(OC2Cc3cc(OC)c(OC)cc3C2=O)cc1` (stereo not given), for which the Ratio IC50 in the test listed under Rattus norvegicus is 14.4. The IC50 at Butyrylcholinesterase worked out at 3990 nM; against Acetylcholinesterase, 277 nM.
Consider `COc1cc2c(cc1OC)C(=O)C(Oc1ccc(C(=O)CN3CCCC3)cc1)C2` (stereo not given), for which the Ratio IC50 in the test listed under Rattus norvegicus came out at 7.2. For the same compound, the IC50 against Butyrylcholinesterase is 1720 nM; against Acetylcholinesterase it was 240 nM.
As to `COc1cc2c(cc1OC)C(=O)C(Oc1cccc(CCN3CCCC3)c1)C2` (stereo not given), in the test filed under Rattus norvegicus, the Ratio IC50 was 8.69. Further, the IC50 against Butyrylcholinesterase is 15400 nM; on Acetylcholinesterase it was 1770 nM.
In the case of `COc1cc2c(cc1OC)C(=O)C(Oc1ccc(CCCN3CCCCC3)cc1)C2` (stereo not given), in the test listed under Rattus norvegicus, the Ratio IC50 came out at 4.36. Also, the results for the IC50 on Butyrylcholinesterase and against Acetylcholinesterase were 2790 nM and 640 nM, respectively.
In the case of `COc1cc2c(cc1OC)C(=O)C(Oc1ccc(C(=O)CCCN3CCCCC3)cc1)C2` (stereo not given), the Ratio IC50 in the test listed under Rattus norvegicus amounted to 17. Besides, the 50% inhibitory concentration (IC50) at Butyrylcholinesterase was 8970 nM; on Acetylcholinesterase, 529 nM.
In the case of `CCN(CC)CCC(=O)c1ccc(OC2Cc3cc(OC)c(OC)cc3C2=O)cc1` (stereo not given), the Ratio IC50 in the test filed under Rattus norvegicus worked out at 1950. Besides, the IC50 against Butyrylcholinesterase was 1520 nM; at Acetylcholinesterase it was 0.78 nM. Moreover, the outcome in the test with PC-12 [1] and with PC-12 [2] was Active.
Turning to `CCN(CC)CCc1cccc(OC2Cc3cc(OC)c(OC)cc3C2=O)c1` (stereo not given), the Ratio IC50 in the test filed under Rattus norvegicus was found to be 5.31. For the same compound, the IC50 against Butyrylcholinesterase came to 11100 nM; against Acetylcholinesterase it was 2090 nM.
The corresponding values for `COc1cc2c(cc1OC)C(=O)C(Oc1cccc(C(=O)CCN3CCCC3)c1)C2` (stereo not given) are 13.3, 11100 nM and 832 nM.
The corresponding values for `COc1cc2c(cc1OC)C(=O)C(Oc1ccc(CCCCN3CCCC3)cc1)C2` (stereo not given) are 7.76, 3220 nM and 415 nM.
For `CCN(C)CCC(=O)c1ccc(OC2Cc3cc(OC)c(OC)cc3C2=O)cc1` (stereo not given), in the test listed under Rattus norvegicus, the Ratio IC50 is 2440. For the same compound, the IC50 against Butyrylcholinesterase is 4510 nM; against Acetylcholinesterase, 1.85 nM.
Take `CCN(CC)CCCC(=O)c1ccc(OC2Cc3cc(OC)c(OC)cc3C2=O)cc1` (stereo not given): the Ratio IC50 in the test filed under Rattus norvegicus was found to be 927. Moreover, the IC50 against Butyrylcholinesterase came to 37700 nM; on Acetylcholinesterase it was 40.6 nM.
For `COc1cc2c(cc1OC)C(=O)C(Oc1ccc(CCCN3CCCC3)cc1)C2` (stereo not given), in that order: 11.2, 2340 nM and 209 nM.
With `COc1cc2c(cc1OC)C(=O)C(Oc1ccc(C(=O)CCN3CCCCC3)cc1)C2` (stereo not given), the Ratio IC50 in the test filed under Rattus norvegicus was 187. The values for the IC50 against Butyrylcholinesterase and against Acetylcholinesterase were 3240 nM and 17.3 nM, respectively.
The corresponding values for `COc1cc2c(cc1OC)C(=O)C(Oc1ccc(C(=O)CCN3CCCC3)cc1)C2` (stereo not given) are 1450, 6040 nM and 4.16 nM.

The values are drawn from ChEMBL document CHEMBL1156564, “2-Phenoxy-indan-1-one derivatives as acetylcholinesterase inhibitors: a study on the importance of modifications at the side chain on the activity” (Bioorg Med Chem, 2008).
